In ChEMBL document CHEMBL5058577, “EUbOPEN Chemogenomics Library 2 (Multiplex)” (2022):

Tested on: Fibroblast
Assay: Multiplex assay against human fibroblast
Assay type: toxicity, cell-based
Summary of the method: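 Values for tubulin, mitochondrial-mass and membrane-permeability phenotypes are per cents of cells with healthy nuclei. These cells were identified by CellPathfinder machine-learning gating of live cells that had been stained at seeding with Hoechst33342, BioTracker Green Microtubule Cytoskeleton Dye, MitoTracker Red and Annexin V Alexa Fluor 680 and imaged on a CQ1 microscope at 37°C and 5% CO2 after compound addition. The gating first set Hoechst high-intensity objects apart from normal cells, then split normal cells into healthy, pyknosed or fragmented nuclei, and pyknosed cells into mitotic or apoptotic.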

[1] = 12 h, 1 µM, compound concentration 1 uM, replicate 1
[2] = 12 h, 1 µM, compound concentration 1 uM, replicate 2
[3] = 12 h, 10 µM, compound concentration 10 uM, replicate 1
[4] = 12 h, 10 µM, compound concentration 10 uM, replicate 2
[5] = 24 h, 1 µM, compound concentration 1 uM, replicate 1
[6] = 24 h, 1 µM, compound concentration 1 uM, replicate 2
[7] = 24 h, 10 µM, compound concentration 10 uM, replicate 1
[8] = 24 h, 10 µM, compound concentration 10 uM, replicate 2
[9] = 48 h, 1 µM, compound concentration 1 uM, replicate 1
[10] = 48 h, 1 µM, compound concentration 1 uM, replicate 2
[11] = 48 h, 10 µM, compound concentration 10 uM, replicate 1
[12] = 48 h, 10 µM, compound concentration 10 uM, replicate 2

Cc1cc(=O)n(C)c2cc(N3C(=O)CC[C@H](NS(=O)(=O)CC(C)C)[C@H]3c3ccc(Cl)cc3)ccc12
Population Apoptotic (%) [1]: 31% | Population Fragmented Nuclei (%) [1]: 16% | Population Healthy Nuclei (%) [1]: 56% | Population Hoechst High Intensity Objects (%) [1]: 2% | Population Membrane Permeable-Phenotype (%) [1]: 0% | Population Mitochondria Different-Phenotype (%) [1]: 4% | Population Mitotic Cells (%) [1]: 68% | Population Normal (%) [1]: 97% | Population Pyknosed Nuclei (%) [1]: 26% | Population Tubulin-Different-Phenotype (%) [1]: 34% | Total Cell Count [1]: 135 | Population Apoptotic (%) [2]: 38% | Population Fragmented Nuclei (%) [2]: 20% | Population Healthy Nuclei (%) [2]: 38% | Population Hoechst High Intensity Objects (%) [2]: 10% | Population Membrane Permeable-Phenotype (%) [2]: 8% | Population Mitotic Cells (%) [2]: 62% | Population Normal (%) [2]: 89% | Population Pyknosed Nuclei (%) [2]: 40% | Population Tubulin-Different-Phenotype (%) [2]: 61% | Total Cell Count [2]: 137 | Population Apoptotic (%) [3]: 41% | Population Fragmented Nuclei (%) [3]: 11% | Population Healthy Nuclei (%) [3]: 40% | Population Hoechst High Intensity Objects (%) [3]: 3% | Population Membrane Permeable-Phenotype (%) [3]: 1% | Population Mitochondria Different-Phenotype (%) [3]: 8% | Population Mitotic Cells (%) [3]: 58% | Population Normal (%) [3]: 96% | Population Pyknosed Nuclei (%) [3]: 48% | Population Tubulin-Different-Phenotype (%) [3]: 86% | Total Cell Count [3]: 149 | Population Apoptotic (%) [4]: 18% | Population Fragmented Nuclei (%) [4]: 26% | Population Healthy Nuclei (%) [4]: 31% | Population Hoechst High Intensity Objects (%) [4]: 11% | Population Membrane Permeable-Phenotype (%) [4]: 8% | Population Mitotic Cells (%) [4]: 82% | Population Normal (%) [4]: 88% | Population Pyknosed Nuclei (%) [4]: 42% | Population Tubulin-Different-Phenotype (%) [4]: 94% | Total Cell Count [4]: 133 | Population Apoptotic (%) [5]: 34% | Population Fragmented Nuclei (%) [5]: 18% | Population Healthy Nuclei (%) [5]: 62% | Population Hoechst High Intensity Objects (%) [5]: 2% | Population Membrane Permeable-Phenotype (%) [5]: 1% | Population Mitochondria Different-Phenotype (%) [5]: 4% | Population Mitotic Cells (%) [5]: 65% | Population Normal (%) [5]: 97% | Population Pyknosed Nuclei (%) [5]: 18% | Population Tubulin-Different-Phenotype (%) [5]: 24% | Total Cell Count [5]: 140 | Population Apoptotic (%) [6]: 50% | Population Fragmented Nuclei (%) [6]: 26% | Population Healthy Nuclei (%) [6]: 44% | Population Hoechst High Intensity Objects (%) [6]: 10% | Population Membrane Permeable-Phenotype (%) [6]: 13% | Population Mitochondria Different-Phenotype (%) [6]: 5% | Population Mitotic Cells (%) [6]: 50% | Population Normal (%) [6]: 89% | Population Pyknosed Nuclei (%) [6]: 29% | Population Tubulin-Different-Phenotype (%) [6]: 70% | Total Cell Count [6]: 128 | Population Apoptotic (%) [7]: 43% | Population Fragmented Nuclei (%) [7]: 14% | Population Healthy Nuclei (%) [7]: 46% | Population Hoechst High Intensity Objects (%) [7]: 10% | Population Membrane Permeable-Phenotype (%) [7]: 0% | Population Mitochondria Different-Phenotype (%) [7]: 19% | Population Mitotic Cells (%) [7]: 56% | Population Normal (%) [7]: 90% | Population Pyknosed Nuclei (%) [7]: 39% | Population Tubulin-Different-Phenotype (%) [7]: 88% | Total Cell Count [7]: 150 | Population Apoptotic (%) [8]: 42% | Population Fragmented Nuclei (%) [8]: 28% | Population Healthy Nuclei (%) [8]: 26% | Population Hoechst High Intensity Objects (%) [8]: 8% | Population Membrane Permeable-Phenotype (%) [8]: 17% | Population Mitochondria Different-Phenotype (%) [8]: 8% | Population Mitotic Cells (%) [8]: 57% | Population Normal (%) [8]: 91% | Population Pyknosed Nuclei (%) [8]: 45% | Population Tubulin-Different-Phenotype (%) [8]: 85% | Total Cell Count [8]: 143 | Population Apoptotic (%) [9]: 48% | Population Fragmented Nuclei (%) [9]: 27% | Population Healthy Nuclei (%) [9]: 54% | Population Hoechst High Intensity Objects (%) [9]: 2% | Population Membrane Permeable-Phenotype (%) [9]: 1% | Population Mitochondria Different-Phenotype (%) [9]: 2% | Population Mitotic Cells (%) [9]: 52% | Population Normal (%) [9]: 97% | Population Pyknosed Nuclei (%) [9]: 18% | Population Tubulin-Different-Phenotype (%) [9]: 27% | Total Cell Count [9]: 141 | Population Apoptotic (%) [10]: 46% | Population Fragmented Nuclei (%) [10]: 35% | Population Hoechst High Intensity Objects (%) [10]: 7% | Population Membrane Permeable-Phenotype (%) [10]: 8% | Population Mitochondria Different-Phenotype (%) [10]: 8% | Population Mitotic Cells (%) [10]: 53% | Population Normal (%) [10]: 92% | Population Pyknosed Nuclei (%) [10]: 9% | Population Tubulin-Different-Phenotype (%) [10]: 73% | Total Cell Count [10]: 142 | Population Apoptotic (%) [11]: 61% | Population Fragmented Nuclei (%) [11]: 23% | Population Healthy Nuclei (%) [11]: 38% | Population Hoechst High Intensity Objects (%) [11]: 15% | Population Membrane Permeable-Phenotype (%) [11]: 0% | Population Mitochondria Different-Phenotype (%) [11]: 24% | Population Mitotic Cells (%) [11]: 38% | Population Normal (%) [11]: 84% | Population Pyknosed Nuclei (%) [11]: 37% | Population Tubulin-Different-Phenotype (%) [11]: 92% | Total Cell Count [11]: 153 | Population Apoptotic (%) [12]: 54% | Population Fragmented Nuclei (%) [12]: 34% | Population Healthy Nuclei (%) [12]: 37% | Population Hoechst High Intensity Objects (%) [12]: 10% | Population Membrane Permeable-Phenotype (%) [12]: 25% | Population Mitochondria Different-Phenotype (%) [12]: 8% | Population Mitotic Cells (%) [12]: 45% | Population Normal (%) [12]: 89% | Population Pyknosed Nuclei (%) [12]: 27% | Population Tubulin-Different-Phenotype (%) [12]: 87% | Total Cell Count [12]: 141
